Reference: ChEMBL document CHEMBL1124259, “C-nor-9,11-secoestranes as modified estrogens and fertility regulation” (1988)

Legend:
Type in all cases: functional
Rattus norvegicus [1] = experiment: Antiimplantation activity as minimum effective dose after subcutaneous administration.; details: sc, read-out: MED
Method in brief: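 Compound was given subcutaneously in 0.5 mL propylene glycol–saline (1:1, v/v) to colony-bred adult female rats (150–170 g) on days 1–7 postcoitum, five to seven animals per group. Laparotomy on day 10 of pregnancy counted implants. The minimum dose giving total absence of implants in both uterine horns was recorded.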

Rattus norvegicus [2] = experiment: Antiimplantation activity as minimum effective dose after oral administration.; details: read-out: MED
Method in brief: (§1)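 Colony-bred adult female rats (150–170 g) were dosed orally with the compound as a gum acacia suspension on days 1–7 postcoitum, five to seven animals per group. Implants were counted by laparotomy on day 10 of pregnancy. The value is the minimum dose at which implants were totally absent from both uterine horns.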

Rattus norvegicus [3] = experiment: Antiimplantation activity as minimum effective dose after peroral administration.; details: po, read-out: MED; method in brief: as §1
Rattus norvegicus [4] = experiment: Antiimplantation activity was measured as minimum effective dose after oral administration.; details: read-out: MED; method in brief: as §1
Rattus norvegicus [5] = experiment: Antiimplantation activity as minimum effective dose after oral administration; details: read-out: MED; method in brief: as §1

SMILES | minimal effective dose (Rattus norvegicus [1]) [mg/kg] | minimal effective dose (Rattus norvegicus [3]) [mg/kg] | further results
C#C[C@]1(O)CCC(C2CCc3cc(O)ccc3C2)C1(C)C (stereo not given in full) | 0.025 | – | minimal effective dose (Rattus norvegicus [2]): 0.75 mg/kg
COc1ccc2c(c1)CCC(C1CCC(O)C1(C)C)C2 (stereo not given) | 1.5 | 10.5 | –
CC1(C)C(O)CCC1C1CCc2cc(O)ccc2C1 (stereo not given) | 0.01 | 10 | –
C#C[C@]1(O)CCC(C2CCc3cc(OC)ccc3C2)C1(C)C (stereo not given in full) | 0.025 | – | minimal effective dose (Rattus norvegicus [4]): 1 mg/kg
C[C@]12CC[C@@H]3c4ccc(O)cc4CC[C@H]3[C@@H]1CC[C@@H]2O [ESTRADIOL] | 0.015 | – | –
C#C[C@]1(O)CC[C@H]2[C@@H]3CCc4cc(O)ccc4[C@H]3CC[C@@]21C [ETHINYL ESTRADIOL] | – | – | minimal effective dose (Rattus norvegicus [5]): 0.15 mg/kg
